Hits are enriched below; roughly 4.8% of the tested compounds scored in any of these assays.
T cruzi inh – blocks replication of Trypanosoma cruzi; T. cruzi beta-gal in NIH3T3, luminescence, 90 h; inhibition, % (test concentration not listed); actives 1.4% (n = 300,000);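 active means mean inhibition across valid replicates above about 55%, limit read from the data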;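 further: signal also drops with host cell toxicity which is not excluded here; 0% = plate median of DMSO wells and 100% = zero luminescence signal; higher percent means less beta-gal luminescence so fewer parasites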
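System – NIH/3T3 host cells with β-galactosidase reporter T. cruzi · Doses – single 50 nL compound addition per well in DMSO · Reagent – 5000 T. cruzi trypomastigotes/well · Medium – Low-serum DMEM with 2% FBS · Timing – ≥90 h infection period, 3 h prior cell attachment · Evaluation – parasite load inhibition, % · Technique – GalScreen luminescence, 60 min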
Mot1-301 SUMO – blocks SUMOylation pathway, rescuing yeast Mot1-301 growth. actives 1% (n = 320,000). growth rescue, % at 18.8 µM. S. cerevisiae Mot1-301 growth rescue, ATP luminescence, 38.5C; percent above DMSO median, 100 means doubled. AID 2716;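 active means every valid replicate shows activation above 250% relative to neutral control wells; inactive means the rest, any valid replicate at or below 250%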;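 further: OY570 slx delta 5 strain wells were the positive control but not used for scaling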
CSC inhib – cancer stem cell inhibition. cancer stem cell-like cells viability, luminescence. inhibition, % at 7.5 µM. actives 1.1% (n = 300,000). AID 2717; in the data active means inhibition above about 75%; tested in HMLE shEcad cells
Efflux pump mplx – blocks antifungal efflux pumps in multiplex yeast assay | actives 0.44% (n = 330,000) | S. cerevisiae Candida pump triplex, Nile Red efflux | inhibition, % at 10 µM | AID 485275;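 active means plate passing quality check with inhibition over a set limit, or well fluorescence over plate mean plus 4 SD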;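 further: Nile Red retained in pooled yeast measured as flow cytometry median fluorescence; 0% = buffer negative control and 100% = Enniatin B positive control; higher means more Nile Red kept so more efflux inhibition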
Beta apoptosis – beta cell apoptosis inhibition; AID 435005; protection from apoptosis, % (no concentration beside the values); actives 0.8% (n = 300,000); INS-1E cytokine-induced death, ATP luminescence, 48 h; percent of positive-control rescue, neutral wells zero;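 active means Every replicate reaches about 75%, or at least half do and their mean reaches it too, limit read from the data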;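 further: 0% = cytokine-treated negative control wells and 100% = positive control rescue; higher means more ATP so stronger rescue from cytokine killing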
WT yeast gro inh – growth inhibition of WT yeast, mitochondrial fusion screen; mitochondrial fusion phenotypic screen, WT strain; inhibition, % at 10 µM; actives 2.1% (n = 190,000); AID 1362; in the data active means inhibition above about 58%; tested in S. cerevisiae
Mot1 SUMO dose – yeast SUMO pathway inhibition in dose response; shares compounds with Mot1-301 SUMO; S. cerevisiae Mot1-301 galactose growth, ATP luminescence, 24 h; -100 = growth of slx-deleted rescue strain; growth activity, percent, % at 42 µM; 2,300 tested, under 10 active;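 active means Signal drops as the depositor expects, and the fitted half-maximal dose is no more than ten times the top valid tested dose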;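 further: more negative values mean stronger growth rescue toward the control strain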
An asterisk follows results filed as active; · = no result shown; + = active, no number; ! = not active in a repeat; [ ] = another dose, or the depositor's remark.

SMILES	T cruzi inh	Mot1-301 SUMO	CSC inhib	Efflux pump mplx	Beta apoptosis	WT yeast gro inh	Mot1 SUMO dose
O=C(NCCCN1CCCC1=O)c1c(O)nc2ccccn2c1=O	6	0	-2	0	0	·	·
O=C(c1ccc(F)cc1)C(CN1CCOCC1)c1ccccc1 (stereo not given)	58*	372*	·	0	·	81*	-2
Cc1ccc(C(OCC(O)CNC(CO)C(O)c2ccc([N+](=O)[O-])cc2)c2ccccc2)cc1 (stereo not given)	13	4	-5	0	-1	·	·
CN(C)CCN(C(=O)CCS(=O)(=O)c1ccccc1)c1nc2cc3c(cc2s1)OCO3	38	-5	-6	0	1	·	·
CCCn1c(=O)c(Br)cn(-c2ccccc2C)c1=O	7	7	-4	0	-7	·	·
CCOC(=O)C1(Cc2cccc(Cl)c2)CCCN(C(=O)CCOC)C1 (stereo not given)	-4	389*	9	0	-6	-1	0
Cc1cccc(OCCN2CSC(=S)N(C)C2)c1	11	372*	58	0	1	36	0
COc1ccc(N2CCN(C(=O)Cn3nnc(-c4ccc(OC)c(OC)c4)n3)CC2)cc1	6	385*	-9	0	4	-5	0
On1c(-c2ccccc2Cl)nc2ncccc21	-11	498*	-3	0	-5	·	0
Cc1cc(SCC(=O)N/N=C/c2ccccc2C(=O)O)c(C)cc1Br	2	28	-7	0	1	·	·
S=C(N/N=C/c1ccccc1Cl)Nc1cccc(Cl)c1Cl	-4	-7	49	0	52	·	·
O=C(NCc1cccs1)C1CCN(S(=O)(=O)c2cccc3nsnc23)CC1	-3	3	-13	0	1	-7	·
COc1ccccc1NC(=O)CSc1nnc(C)s1	-8	·	·	·	·	·	·
CC(C)Sc1nc2ccccc2n2cnnc12	10	10	-13	1	8	·	·
Cc1cc(C)cc(OCC(=O)Nc2ccc(N3CCN(C(=O)c4ccco4)CC3)cc2)c1	-25	793*	1	0	-1	12	-1
O=C(c1cc(C2CC2)nc2ccccc12)N1N=C(C(F)F)CC1(O)C(F)F (stereo not given)	-7	104	12	0	26	-4	·
CN(C#N)c1nc(Cl)nc(Nc2cccc(Cl)c2)n1	-10	597*	-14	-3	-11	-3	0
COc1ccc(-n2c(-c3ccc(Cl)cc3)c[nH]c2=S)cc1	-3	33	-12	0	0	·	·
Cc1ccc(S(=O)(=O)NN2C(=O)c3ccccc3NC2c2ccccc2F)cc1 (stereo not given)	-19	429*	·	0	0	·	1
Cc1c(Cl)cccc1NC(=S)N(CCN(C)C)C(C)c1ccco1 (stereo not given)	-9	8	1	0	-7	·	·
S=c1[nH]nc(-c2ccccn2)n1/N=C/c1ccccc1	-2	369*	-9	0	-3	0	0
Cc1cccc(C)c1OCC(=O)N/N=C/c1ccc2c(c1)OCO2	-15	0	60	0	10	18	·
O=C(Nc1ccc(Cl)cc1)C1=Cc2ccccc2OC1	-18	594*	7	0	4	15	-3
Cc1ccc(Cc2ccc(C(=O)NNC(N)=S)o2)cc1	-2	-13	7	0	-5	-3	·
COC(=O)c1ccc(/C=C2/SC(=S)N(CCCC(=O)Nc3ccccn3)C2=O)cc1	11	34	63	1	-12	-11	·
SMILES	T cruzi inh	Mot1-301 SUMO	CSC inhib	Efflux pump mplx	Beta apoptosis	WT yeast gro inh	Mot1 SUMO dose
C[C@@H]1COC(=O)[C@H](CC(=O)OC(C)(C)C)C/C=C\C[C@@H](CC(=O)NCCO)C(=O)N1	·	1	9	0	-7	·	·
CNC(=O)NNC(=O)c1csc(-c2ccc(C(F)(F)F)cc2Cl)n1	8	381*	-8	0	-1	·	0
CC1=C([N+](=O)[O-])C(c2ccccc2)NC(=O)N1 (stereo not given)	-3	-3	-13	0	·	·	·
Cn1c(CN2CCOCC2)nnc1SCC(=O)Nc1cc(Cl)ccc1Cl	-19	611*	6	0	-7	·	2
C=CC(=O)NC1CC2CCC1(C)C2(C)C (stereo not given)	-7	459*	-14	0	-2	·	1
CCOc1ccc(NC(=O)CSc2nnc(C34CC5CC(CC(C5)C3)C4)n2C)cc1	4	134	·	0	5	-8	·
Cc1ccccc1-c1nnnn1C1CCS(=O)(=O)C1 (stereo not given)	-8	+	-9	0	0	-3	0
COc1cc(C(=O)Oc2cccnc2)cc(OC)c1OC	-4	481*	-7	0	2	·	0
CCc1cc2c(=O)c(-c3nc4ccccc4[nH]3)coc2c(CN2CCCCC2)c1O	-9	477*	-12	0	-4	·	-1
CC(C)(C)OC(=O)NCCCCCNC(=O)c1[nH]cnc1C(=O)Nc1ccon1	·	-8	-6	0	-1	·	·
COc1ccc(-n2c(CCc3ccccc3)nnc2SCC(=O)c2ccc(Cl)cc2)cc1	28	-9	-8	0	-6	51	·
CNC(=O)NC(=O)COC(=O)c1ccccc1OCc1ccccc1	-16	·	2	0	-4	-13	·
CCC(C(=O)Nc1cccnc1)c1ccccc1 (stereo not given)	-6	422*	-7	0	-5	·	1
CN/C(=C/[N+](=O)[O-])NCCSCc1ccc(CN(C)C)o1	1	860*!	-12	0	-13	2	0
O=C(COC(=O)CC(c1ccccc1)c1ccccc1)Nc1c(F)cccc1F	-19	-13	8	0	0	17	·
C=CCN1C(=O)/C(=C2/Sc3ccc(OC)cc3N2C)SC1=Nc1ccccc1	-2	+	-5	0	-2	3	0
CC(Oc1ccccc1)C(=O)Nc1ccccc1O (stereo not given)	-10	568*	-6	0	-7	-4	1
CCOC(=O)C1CCCN(C(=O)c2cc(-c3ccc(F)cc3)nc3ccccc23)C1 (stereo not given)	19	463*	-12	0	-11	30	0
O=C(COC(=O)C1CC(=O)N(Cc2ccccc2)C1)Nc1ccccc1F (stereo not given)	-11	544*	-12	0	-1	-1	0[21 µM]
CCc1ccccc1NS(=O)(=O)c1cc2c3c(c1)CCN3C(=O)CC2	10	·	·	·	·	·	·
CC(C)(C)NC(=O)NC(=O)CN1CCN(S(=O)(=O)c2ccc3c(c2)OCCO3)CC1	2	988*	5	0	-1	·	-1[21 µM]
